ChEMBL document CHEMBL1123493, “Synthesis and antiviral activity of the carbocyclic analogues of 5-ethyl-2'-deoxyuridine and of 5-ethynyl-2'-deoxyuridine” (1986)
In brackets after ≈: the same amount, converted by molar mass. Several values for one entry are separate records, joined by “and”; a condition that tells them apart may be missing. Equal entries are not always repeated.

Key:
Oryctolagus cuniculus [1] = species on record: Oryctolagus cuniculus; assay: Compound was tested for the inhibition of the replication of herpes simplex virus in vero cells of HSV-2 strain MS in rabbit kidney cells; assay type: functional
Oryctolagus cuniculus [2] = species on record: Oryctolagus cuniculus; assay: Compound was evaluated for antiviral activity against HSV-2 strain MS in rabbit kidney cells; assay type: functional
Oryctolagus cuniculus [3] = species on record: Oryctolagus cuniculus; assay: Compound was evaluated for antiviral activity against Herpes Simplex Virus (HSV-1 strain 377) in rabbit kidney cells; assay type: functional
Oryctolagus cuniculus [4] = species on record: Oryctolagus cuniculus; assay: Compound was tested for the inhibition of the replication of herpes simplex virus (HSV-I strain 377) in rabbit kidney cells; assay type: functional
Vero [5] = assay: Compound was evaluated for antiviral activity against Herpes Simplex Virus (HSV-2 strain MS) in vero cells in exp. no. 3; assay type: functional, Chlorocebus sabaeus
Outline: (§1)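 Inhibition of virus-induced cytopathogenic effect was measured in Vero cells infected with TK⁺ HSV-1 strain 377 or TK⁺ HSV-2 strain MS, using a modified Ehrlich method. Activity is given as a virus rating, which weights both the degree of CPE inhibition and the cytotoxicity of the compound. Potency is given as the minimum inhibitory concentration (MIC₅₀).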

Vero [6] = assay: Compound was evaluated for antiviral activity against Herpes Simplex Virus (HSV-1 strain 377) in vero cells in exp. no. 3; assay type: functional, Chlorocebus sabaeus; outline: as §1
Vero [7] = assay: Compound was tested for the inhibition of the replication of herpes simplex virus (HSV-I strain 377) in vero cells in exp. no. 3; assay type: functional; conditions: Chlorocebus sabaeus; outline: as §1
Vero [8] = assay: Compound was evaluated for antiviral activity against Herpes Simplex Virus (HSV-2 strain MS) in vero cells in exp. No. 1; assay type: functional, Chlorocebus sabaeus; outline: as §1
Vero [9] = assay: Compound was evaluated for antiviral activity against Herpes Simplex Virus (HSV-2 strain MS) in vero cells in exp. No. 2; assay type: functional, Chlorocebus sabaeus; outline: as §1
Vero [10] = assay: Compound was evaluated for antiviral activity against Herpes Simplex Virus (HSV-2 strain MS) in vero cells in exp. No. 3; assay type: functional, Chlorocebus sabaeus; outline: as §1
Vero [11] = assay: Compound was tested for the inhibition of the replication of herpes simplex virus (HSV-I strain 377) in vero cells of in exp. No. 1; assay type: functional; conditions: Chlorocebus sabaeus; outline: as §1
Vero [12] = assay: Compound was evaluated for antiviral activity against Herpes Simplex Virus (HSV-1 strain 377) in vero cells in exp. No. 1; assay type: functional, Chlorocebus sabaeus; outline: as §1
Vero [13] = assay: Compound was evaluated for antiviral activity against Herpes Simplex Virus (HSV-1 strain 377) in vero cells in exp. No. 2; assay type: functional, Chlorocebus sabaeus; outline: as §1
Vero [14] = assay: Compound was tested for the inhibition of the replication of herpes simplex virus (HSV-2 strain MS) in vero cells in exp. No. 1; assay type: functional; conditions: Chlorocebus sabaeus; outline: as §1
Vero [15] = assay: (§2) Compound was tested for the inhibition of the replication of herpes simplex virus (HSV-2 strain MS) in vero cells in exp. No. 2; assay type: functional; conditions: Chlorocebus sabaeus; outline: as §1
Vero [16] = assay: Compound was tested for the inhibition of the replication of herpes simplex virus (HSV-2 strain MS) in vero cells in exp. No. 3; assay type: functional; conditions: Chlorocebus sabaeus; outline: as §1
Vero [17] = assay: Compound was tested for the inhibition of the replication of herpes simplex virus (HSV-I strain 377) in vero cells in exp. No. 1; assay type: functional; conditions: Chlorocebus sabaeus; outline: as §1
Vero [18] = assay: Compound was tested for the inhibition of the replication of herpes simplex virus (HSV-I strain 377) in vero cells in exp. No. 2; assay type: functional; conditions: Chlorocebus sabaeus; outline: as §1
Vero [19] = assay: Compound was tested for the inhibition of the replication of herpes simplex virus (HSV-I strain 377) in vero cells in exp. No. 3; assay type: functional; conditions: Chlorocebus sabaeus; outline: as §1
Vero [20] = assay: Compound was evaluated for antiviral activity against Herpes Simplex Virus (HSV-1 strain 377) in vero cells in exp. No. 3; assay type: functional, Chlorocebus sabaeus; outline: as §1
Vero [21] = assay: Compound was evaluated for antiviral activity against Herpes Simplex virus (HSV-1 strain 377) in exp. no. 2; assay type: functional, Chlorocebus sabaeus
Vero [22] = assay: Compound was evaluated for antiviral activity against Herpes Simplex virus (HSV-2 strain MS) in exp. no. 1; assay type: functional, Chlorocebus sabaeus
Vero [23] = assay: Compound was evaluated for antiviral activity against Herpes Simplex virus (HSV-2 strain MS) in exp. no. 2; assay type: functional, Chlorocebus sabaeus
Vero [24] = assay: Compound was tested for the inhibition of the replication of herpes simplex virus (HSV-I strain 377) in vero cells of in exp. no. 1; assay type: functional; conditions: Chlorocebus sabaeus; outline: as §1
Vero [25] = assay: Compound was tested for the inhibition of the replication of herpes simplex virus (HSV-I strain 377) in vero cells of in exp. no. 2; assay type: functional; conditions: Chlorocebus sabaeus; outline: as §1
Vero [26] = assay: Compound was evaluated for antiviral activity against Herpes Simplex Virus (HSV-1 strain 377) in vero cells in exp. no. 1; assay type: functional, Chlorocebus sabaeus; outline: as §1
Vero [27] = assay: Compound was tested for the inhibition of the replication of herpes simplex virus (HSV-2 strain MS) in vero cells in exp. no.1; assay type: functional; conditions: Chlorocebus sabaeus; outline: as §1
Vero [28] = assay: Compound was tested for the inhibition of the replication of herpes simplex virus (HSV-2 strain MS) in vero cells in exp. no.2; assay type: functional; conditions: Chlorocebus sabaeus; outline: as §1
Vero [29] = assay: Compound was tested for the inhibition of the replication of herpes simplex virus (HSV-I strain 377) in vero cells in exp. no. 1; assay type: functional; conditions: Chlorocebus sabaeus; outline: as §1
Vero [30] = assay: as §2; assay type: functional; conditions: Chlorocebus sabaeus; outline: as §1; remark: listed apart in the source
Vero [31] = assay: Compound was evaluated for antiviral activity against Herpes Simplex Virus (HSV-1 strain 377) in vero cells in exp. no.1; assay type: functional, Chlorocebus sabaeus; outline: as §1
Vero [32] = assay: Compound was evaluated for antiviral activity against Herpes Simplex Virus (HSV-2 strain MS) in vero cells in exp. no.2; assay type: functional, Chlorocebus sabaeus; outline: as §1
Vero [33] = assay: Compound was tested for the inhibition of the replication of herpes simplex virus (HSV-I strain 377) in vero cells in exp. no.1; assay type: functional; conditions: Chlorocebus sabaeus; outline: as §1

Cc1cn([C@@H]2C[C@H](CO)[C@@H](O)C2)c(=O)[nH]c1=O
MIC50 (Oryctolagus cuniculus [1]): 7 µg/mL (≈ 29.1 µM)
VR (Oryctolagus cuniculus [2]): 3.2
VR (Oryctolagus cuniculus [3]): 5.4
MIC50 (Oryctolagus cuniculus [4]): 0.8 µg/mL (≈ 3.33 µM)

C[Si](C)(C)CCc1cn([C@H]2C[C@H](O)[C@@H](CO)O2)c(=O)[nH]c1=O
VR (Vero [5]): 0.1
VR (Vero [6]): 0.5
MIC50 (Vero [7]): 320 µg/mL and 980 µM

Nc1ncnc2c1ncn2[C@@H]1O[C@H](CO)[C@@H](O)[C@@H]1O [VIDARABINE]
VR (Vero [8]): 1.7
VR (Vero [9]): 1.3
VR (Vero [10]): 1.2
MIC50 (Vero [11]): 18 µg/mL (≈ 67.4 µM)
VR (Vero [12]): 2.1
VR (Vero [13]): 2
MIC50 (Vero [14]): 22 µg/mL and 80 µM
MIC50 (Vero [15]): 45 µg/mL and 170 µM
MIC50 (Vero [16]): 24 µg/mL and 90 µM
MIC50 (Vero [17]): 70 µM (≈ 18.7 µg/mL)
MIC50 (Vero [18]): 15 µg/mL and 60 µM
MIC50 (Vero [19]): 5 µg/mL and 20 µM
VR (Vero [20]): 2.4

CCc1cn(C2CC(O)C(CO)C2)c(=O)[nH]c1=O (stereo not given)
VR (Vero [21]): 2.1
VR (Vero [22]): 1.1
VR (Vero [23]): 1.1
MIC50 (Vero [24]): 45 µg/mL (≈ 177 µM)
MIC50 (Vero [25]): 70 µg/mL and 270 µM
VR (Vero [26]): 2.4
MIC50 (Vero [27]): 230 µg/mL and 890 µM
MIC50 (Vero [28]): 180 µg/mL and 700 µM
MIC50 (Vero [29]): 170 µM (≈ 43.2 µg/mL)

CCc1cn([C@H]2C[C@H](O)[C@@H](CO)O2)c(=O)[nH]c1=O [EDOXUDINE]
VR (Vero [9]): 2.2
VR (Vero [13]): 2.3
MIC50 (Vero [15]): 37 µg/mL (≈ 144 µM)
MIC50 (Vero [18]): 20 µg/mL and 80 µM
MIC50 (Vero [30]): 140 µM (≈ 35.9 µg/mL)

C#Cc1cn(C2CC(O)C(CO)C2)c(=O)[nH]c1=O (stereo not given)
VR (Vero [31]): 0.9
VR (Vero [32]): 1.1
MIC50 (Vero [28]): 210 µg/mL and 830 µM
MIC50 (Vero [33]): 250 µg/mL and 990 µM

CC(=O)OC[C@H]1O[C@@H](n2cc(C#C[Si](C)(C)C)c(=O)[nH]c2=O)C[C@@H]1OC(C)=O
VR (Vero [5]): 0
VR (Vero [6]): 0
